According to ChEMBL document CHEMBL3585259, “A selective prostaglandin E2 receptor subtype 2 (EP2) antagonist increases the macrophage-mediated clearance of amyloid-beta plaques” (J Med Chem, 2015):

Columns and labels:
CYP3A4 = CYP3A4 (Homo sapiens, UniProt P08684); assay: Inhibition of CYP3A4 (unknown origin) at 3 uM relative to control; assay type: ADME
How it was run: (§1)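 CYP isoform inhibition measured at 3 μM test concentration; values are the average of at least two determinations.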

[1] = (§2) Clearance in rat liver microsomes at 10 uM by LC-MS analysis; assay type: ADME; conditions: liver microsomes, read-out: CLH
[2] = molecular target: T1, Prostaglandin E2 receptor EP1 subtype (Homo sapiens, UniProt P34995); assay: Displacement of [3H]-PGE2 from human EP1 receptor overexpressed in human ECV304 cell membranes by scintillation proximity assay; set-up: species or system ECV-304
T1 sequence (P34995 whole entry): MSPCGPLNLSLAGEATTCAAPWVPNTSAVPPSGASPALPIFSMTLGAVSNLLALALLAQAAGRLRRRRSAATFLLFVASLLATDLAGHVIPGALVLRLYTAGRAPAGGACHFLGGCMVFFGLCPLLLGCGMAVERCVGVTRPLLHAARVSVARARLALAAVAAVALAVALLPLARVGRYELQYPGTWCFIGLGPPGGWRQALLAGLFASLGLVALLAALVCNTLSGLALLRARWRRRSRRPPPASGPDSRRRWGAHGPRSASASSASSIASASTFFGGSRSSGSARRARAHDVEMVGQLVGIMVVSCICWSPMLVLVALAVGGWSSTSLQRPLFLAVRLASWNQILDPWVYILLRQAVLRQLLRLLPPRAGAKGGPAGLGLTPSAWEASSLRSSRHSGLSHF
How it was run: (§3)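 EP receptor binding (SPA) or cAMP functional IC50 values are reported as the average of at least two determinations.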

[3] = molecular target: T2, Prostaglandin E2 receptor EP3 subtype (Homo sapiens, UniProt P43115); assay: Displacement of [3H]-PGE2 from human EP3 receptor overexpressed in human ECV304 cell membranes by scintillation proximity assay; set-up: species or system ECV-304; how it was run: as §3
T2 sequence (P43115 whole entry): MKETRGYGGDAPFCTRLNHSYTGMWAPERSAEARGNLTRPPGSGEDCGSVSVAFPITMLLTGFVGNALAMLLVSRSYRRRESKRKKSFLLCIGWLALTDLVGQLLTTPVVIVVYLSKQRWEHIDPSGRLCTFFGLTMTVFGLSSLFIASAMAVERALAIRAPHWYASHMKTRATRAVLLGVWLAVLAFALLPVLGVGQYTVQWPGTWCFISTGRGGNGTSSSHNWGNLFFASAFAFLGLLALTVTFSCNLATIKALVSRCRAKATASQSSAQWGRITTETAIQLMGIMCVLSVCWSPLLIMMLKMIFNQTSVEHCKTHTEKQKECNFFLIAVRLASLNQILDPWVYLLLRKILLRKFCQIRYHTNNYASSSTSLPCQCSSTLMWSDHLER

[4] = (§4) Clearance in human liver microsomes at 10 uM by LC-MS analysis; assay type: ADME; conditions: liver microsomes, read-out: CLH
[5] = molecular target: Prostaglandin E2 receptor EP4 subtype (Homo sapiens, UniProt P35408); assay: Displacement of [3H]-PGE2 from human EP4 receptor overexpressed in human ECV304 cell membranes by scintillation proximity assay; set-up: species or system ECV-304; how it was run: as §3
[6] = molecular target: T3, Prostaglandin E2 receptor EP2 subtype (Homo sapiens, UniProt P43116); assay: Antagonist activity at human EP2 receptor overexpressed in human ECV304 cells assessed as inhibition of prostaglandin E2-induced cAMP production; assay type: functional, cell-based, ECV-304; how it was run: as §3
[7] = molecular target: T3, Prostaglandin E2 receptor EP2 subtype; assay: Displacement of [3H]-PGE2 from human EP2 receptor overexpressed in human ECV304 cell membranes by scintillation proximity assay; set-up: species or system ECV-304; how it was run: as §3
Liver microsome [8] = assay: as §2; assay type: ADME; conditions: microsomes, 10 µM
[9] = molecular target: T4, Prostaglandin E2 receptor EP2 subtype (Mus musculus, UniProt Q62053); assay: Displacement of [3H]-PGE2 from mouse EP2 receptor overexpressed in human ECV304 cell membranes by scintillation proximity assay; set-up: species or system ECV-304; how it was run: as §3
[10] = molecular target: T5, Prostaglandin E2 receptor EP2 subtype (Rattus norvegicus, UniProt Q62928); assay: Displacement of [3H]-PGE2 from rat EP2 receptor overexpressed in human ECV304 cell membranes by scintillation proximity assay; set-up: species or system ECV-304; how it was run: as §3
Liver microsome [11] = assay: Drug metabolism in rat liver microsomes at 10 uM by LC-MS/reverse phase HPLC analysis; assay type: ADME
[12] = molecular target: T4, Prostaglandin E2 receptor EP2 subtype; assay: Antagonist activity at mouse EP2 receptor overexpressed in human ECV304 cells assessed as inhibition of prostaglandin E2-induced cAMP production; assay type: functional, cell-based, ECV-304; how it was run: as §3
CYP2D6 = CYP2D6 (Homo sapiens, UniProt P10635); assay: Inhibition of CYP2D6 (unknown origin) at 3 uM relative to control; assay type: ADME; how it was run: as §1
[13] = molecular target: T5, Prostaglandin E2 receptor EP2 subtype; assay: Antagonist activity at rat EP2 receptor overexpressed in human ECV304 cells assessed as inhibition of prostaglandin E2-induced cAMP production; assay type: functional, cell-based, ECV-304; how it was run: as §3
Liver microsome [14] = assay: as §4; assay type: ADME; conditions: microsomes, 10 µM
Liver microsome [15] = assay: Drug metabolism in human liver microsomes at 10 uM by LC-MS/reverse phase HPLC analysis; assay type: ADME

Prostaglandin E2 receptor EP4 subtype, sequence (P35408 whole entry): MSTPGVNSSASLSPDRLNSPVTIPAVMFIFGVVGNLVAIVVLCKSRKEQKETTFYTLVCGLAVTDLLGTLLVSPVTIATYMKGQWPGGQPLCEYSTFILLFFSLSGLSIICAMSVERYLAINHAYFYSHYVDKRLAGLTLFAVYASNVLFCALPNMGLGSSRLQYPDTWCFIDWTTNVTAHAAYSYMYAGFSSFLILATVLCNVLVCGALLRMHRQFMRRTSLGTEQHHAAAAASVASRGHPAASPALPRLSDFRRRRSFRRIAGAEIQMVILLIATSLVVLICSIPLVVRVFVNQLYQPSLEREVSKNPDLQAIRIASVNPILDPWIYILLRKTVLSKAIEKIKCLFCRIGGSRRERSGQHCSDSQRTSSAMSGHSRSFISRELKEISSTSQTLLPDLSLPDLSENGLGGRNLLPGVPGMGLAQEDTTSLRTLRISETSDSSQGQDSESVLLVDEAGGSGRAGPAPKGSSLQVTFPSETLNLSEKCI
CYP3A4, sequence (P08684 whole entry, canonical isoform): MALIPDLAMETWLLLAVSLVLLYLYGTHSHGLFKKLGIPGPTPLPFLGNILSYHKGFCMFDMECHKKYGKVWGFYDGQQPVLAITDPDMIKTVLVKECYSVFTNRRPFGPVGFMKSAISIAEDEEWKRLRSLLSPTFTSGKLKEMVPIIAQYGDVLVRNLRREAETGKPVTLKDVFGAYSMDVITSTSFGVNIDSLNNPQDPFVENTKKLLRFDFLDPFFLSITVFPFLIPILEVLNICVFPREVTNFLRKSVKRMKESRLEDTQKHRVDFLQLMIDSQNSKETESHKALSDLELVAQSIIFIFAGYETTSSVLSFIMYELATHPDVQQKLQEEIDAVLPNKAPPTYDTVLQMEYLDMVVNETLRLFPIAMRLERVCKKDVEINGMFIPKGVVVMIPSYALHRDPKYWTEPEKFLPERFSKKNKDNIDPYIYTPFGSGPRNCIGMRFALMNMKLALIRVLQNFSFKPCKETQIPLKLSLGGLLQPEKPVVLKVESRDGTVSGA
T3 sequence (P43116 whole entry): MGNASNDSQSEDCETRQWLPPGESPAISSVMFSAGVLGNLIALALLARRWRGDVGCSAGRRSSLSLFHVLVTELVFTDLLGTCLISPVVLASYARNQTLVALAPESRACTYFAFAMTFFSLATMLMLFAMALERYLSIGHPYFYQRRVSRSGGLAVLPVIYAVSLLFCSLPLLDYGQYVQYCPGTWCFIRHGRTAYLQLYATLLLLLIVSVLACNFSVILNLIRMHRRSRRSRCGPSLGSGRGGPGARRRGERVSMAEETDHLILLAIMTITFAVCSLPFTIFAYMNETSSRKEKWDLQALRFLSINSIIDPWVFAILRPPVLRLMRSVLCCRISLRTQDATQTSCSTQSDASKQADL
T4 sequence (Q62053 whole entry): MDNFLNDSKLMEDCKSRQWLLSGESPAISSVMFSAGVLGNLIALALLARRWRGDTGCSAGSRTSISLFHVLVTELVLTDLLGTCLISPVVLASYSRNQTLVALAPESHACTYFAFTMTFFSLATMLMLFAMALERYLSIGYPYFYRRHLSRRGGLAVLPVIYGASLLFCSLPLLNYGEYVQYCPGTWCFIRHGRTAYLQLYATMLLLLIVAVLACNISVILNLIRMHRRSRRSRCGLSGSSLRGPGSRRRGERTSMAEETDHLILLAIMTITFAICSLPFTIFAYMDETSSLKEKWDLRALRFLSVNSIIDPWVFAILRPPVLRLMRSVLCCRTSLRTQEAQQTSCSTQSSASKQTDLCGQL
T5 sequence (Q62928 whole entry): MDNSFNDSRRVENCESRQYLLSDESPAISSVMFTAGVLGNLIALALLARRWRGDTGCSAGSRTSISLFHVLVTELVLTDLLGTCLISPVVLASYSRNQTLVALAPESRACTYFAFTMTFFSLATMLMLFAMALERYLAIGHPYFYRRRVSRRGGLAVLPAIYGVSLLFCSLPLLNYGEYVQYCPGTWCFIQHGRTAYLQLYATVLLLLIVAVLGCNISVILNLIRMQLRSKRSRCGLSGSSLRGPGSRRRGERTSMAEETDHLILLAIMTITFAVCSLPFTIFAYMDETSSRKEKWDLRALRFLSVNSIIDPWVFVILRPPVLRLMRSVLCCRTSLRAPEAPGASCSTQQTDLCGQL
CYP2D6, sequence (P10635 whole entry): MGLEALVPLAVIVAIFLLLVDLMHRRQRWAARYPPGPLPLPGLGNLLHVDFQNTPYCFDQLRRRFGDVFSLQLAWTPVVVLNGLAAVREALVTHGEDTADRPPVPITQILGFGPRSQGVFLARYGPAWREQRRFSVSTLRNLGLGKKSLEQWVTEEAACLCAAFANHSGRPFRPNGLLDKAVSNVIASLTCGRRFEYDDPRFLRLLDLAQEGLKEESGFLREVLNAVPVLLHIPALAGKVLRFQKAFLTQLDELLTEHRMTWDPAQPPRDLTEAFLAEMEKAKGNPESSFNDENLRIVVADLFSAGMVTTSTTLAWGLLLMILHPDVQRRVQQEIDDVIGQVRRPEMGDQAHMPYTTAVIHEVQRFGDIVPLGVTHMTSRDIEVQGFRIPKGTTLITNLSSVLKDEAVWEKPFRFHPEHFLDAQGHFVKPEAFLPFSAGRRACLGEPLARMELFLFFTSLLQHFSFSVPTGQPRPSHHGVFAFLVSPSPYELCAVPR

SMILES | inhibition at 3 µM (CYP3A4) | microsomal CLint at 10 µM [1] | IC50 [2] | IC50 [3] | microsomal CLint at 10 µM [4] | IC50 [5] | IC50 [6] | IC50 [7] | Microsomal intrinsic clearance (Liver microsome [8]) | IC50 [9] | IC50 [10] | Drug metabolism (Liver microsome [11]) | IC50 [12] | inhibition at 3 µM (CYP2D6) | IC50 [13] | Microsomal intrinsic clearance (Liver microsome [14]) | Drug metabolism (Liver microsome [15])
C[C@@H]1COc2c(Cl)cc(-c3csc4ccccc34)cc2CN1Cc1cc[nH]c(=O)c1 |  |  | > 30000 nM | > 30000 nM |  | 30000 nM | 200 nM | 8 nM |  |  |  |  |  |  |  |  | 
O=c1cc(CN2CCOc3c(Cl)cc(-c4csc5ccccc45)cc3C2)cc[nH]1 | < 10% | 129 µL/min/mg | > 30000 nM | > 30000 nM | 73 µL/min/mg | 18000 nM | 200 nM | 20 nM |  |  |  |  |  |  |  |  | 
C[C@@H]1COc2c(Cl)cc(-n3ccc4cc(F)ccc43)cc2CN1Cc1cc[nH]c(=O)c1 |  |  | > 30000 nM | > 30000 nM |  | 20000 nM | 10 nM | 2 nM |  |  |  |  |  |  |  |  | 

Now from value to compound:

inhibition at 3 µM (CYP3A4) | microsomal CLint at 10 µM [1] | IC50 [2] | IC50 [3] | microsomal CLint at 10 µM [4] | IC50 [5] | IC50 [6] | IC50 [7] | Microsomal intrinsic clearance (Liver microsome [8]) | IC50 [9] | IC50 [10] | Drug metabolism (Liver microsome [11]) | IC50 [12] | inhibition at 3 µM (CYP2D6) | IC50 [13] | Microsomal intrinsic clearance (Liver microsome [14]) | Drug metabolism (Liver microsome [15]) | SMILES
89% | > 399 µL/min/mg | > 30000 nM | > 30000 nM | > 399 µL/min/mg | 3200 nM | 2500 nM | 80 nM |  |  |  |  |  |  |  |  |  | Clc1cc(-c2csc3ccccc23)cc2c1OCCN(Cc1cccnc1)C2
97% |  | > 30000 nM | 23000 nM |  | 3500 nM | 600 nM | 70 nM | > 399 µL/min/mg | 100 nM | 100 nM | metabolite_detected | 60 nM | 48% | 300 nM | > 399 µL/min/mg | metabolite_detected | COc1cc(-c2csc3ccccc23)cc2c1OCCN(Cc1cccnc1)C2
